ChEMBL document CHEMBL1144902, “Discovery, characterization, and structure-activity relationships studies of proapoptotic polyphenols targeting B-cell lymphocyte/leukemia-2 proteins” (J Med Chem, 2003)

Experiments:
[1] = system: HeLa; assay: Inhibitory concentration in HeLa cells; format: functional, cell-based; conditions: Homo sapiens
Outline: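 HeLa viability assay. Low-passage HeLa (passage 10–20) treated with compounds at 0, 1, 3, 10 and 100 µM; viability read out. Values given as mean with standard deviation, n = 4.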

[2] = target: Bcl-2-like protein 1 (Homo sapiens, UniProt Q07817); assay: Inhibitory concentration against Bcl-xl
[3] = system: MCF7S; assay: Inhibitory concentration in MCF-7 cells; format: functional, cell-based; conditions: Homo sapiens
Outline: (§1)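 XTT viability: MCF7 grown in DMEM/10% FBS with 10^-10 M insulin, 1 mM pyruvate, glutamine; ZR75-1 in RPMI/10% FBS with HEPES, 1 mM pyruvate, glutamine. 1000 cells/well seeded in triplicate, compounds at final 0, 1, 10 and 100 µM for 3 days. Then XTT (1 mg/mL) with 0.025 mM PMS added for 4 h. OD450 read, blank wells subtracted.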

[4] = system: ZR-75-1; assay: Inhibitory concentration in ZR-75-1 cells; format: functional, cell-based; conditions: Homo sapiens; outline: as §1

Sequence of Bcl-2-like protein 1 (Q07817 whole entry): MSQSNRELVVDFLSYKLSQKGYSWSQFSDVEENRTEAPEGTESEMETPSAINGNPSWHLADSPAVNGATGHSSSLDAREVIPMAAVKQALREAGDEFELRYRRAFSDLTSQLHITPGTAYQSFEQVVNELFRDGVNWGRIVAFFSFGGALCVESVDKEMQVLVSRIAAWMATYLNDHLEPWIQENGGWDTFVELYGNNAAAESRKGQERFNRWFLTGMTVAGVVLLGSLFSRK

Structure (SMILES) | IC50 [1] [µM] | IC50 [2] [nM] | IC50 [3] [µM] | IC50 [4] [µM]
COc1c(O)cc2cccc(OC)c(=O)c2c1OC | > 100 | – | – | –
O=C(O)c1cc(O)c(=O)c2cc(O)c(O)cc2c1 | 22.9 | – | – | –
Cc1cc2c(C(C)C)c(O)c(O)c(C=O)c2c(O)c1-c1c(C)cc2c(C(C)C)c(O)c(O)c(C=O)c2c1O [GOSSYPOL] | – | 500 | 13.2 | 8.4
CCOC(=O)c1cc(O)c(=O)c2cc(O)c(O)cc2c1 | 51.5 | – | – | 50

Further lines, with some results ahead:

IC50 [1] [µM] | Structure (SMILES) | IC50 [2] [nM] | IC50 [3] [µM] | IC50 [4] [µM]
30 | COC(=O)c1cc(O)c(=O)c2cc(O)c(O)cc2c1 | – | – | –
> 100 | COc1cc2cccc(OC)c(=O)c2c(OC)c1OC | – | – | –
6.5 | O=c1c(O)cccc2cc(O)c(O)c(O)c12 [PURPUROGALLIN] | – | – | –
